Tests used:
[1] = biological target: Coagulation factor X (Homo sapiens, UniProt P00742); assay: Inhibition of human factor 10a
Procedure, shortened: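 Human FXa was preincubated with compound in DMSO; 3 mM chromogenic substrate (stock) was added for 10 min at 37 °C. Inhibition was computed against DMSO control, with IC50 from least-squares regression; duplicate means.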

[2] = test system: Plasma; assay: Anticoagulant potency in human plasma assessed as concentration required to double prothrombin time after 4 mins; type: functional
Procedure, shortened: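 Human normal plasma was preincubated with compound in DMSO at 37 °C for 4 min. Clotting was started with thromboplastin and PT was timed on an automatic coagulometer. Prolongation was referenced to DMSO vehicle, and PT2 (clotting-time doubling concentration) was obtained from a least-squares regression line. Duplicate measurements, averaged.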

[3] = test system: Plasma; assay: Anticoagulant potency in mouse plasma assessed as concentration required to double prothrombin time after 4 mins; type: functional
[4] = test system: Mus musculus; assay: Ex vivo anticoagulant potency in ICR mouse blood at 30 mg/kg, po after 1 hr expressed as ratio of prothrombin time in drug treated animal to control; type: functional
Procedure, shortened: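 Male ICR mice (30-35 g), fasted >12 h, received compound orally at 30 mg/kg as a suspension in 0.5% methylcellulose; controls got vehicle alone (n = 3-5). Aortic blood was taken at 1 h under pentobarbital into 3.8% citrate (9:1). Platelet-poor plasma (1000g, 10 min) was preincubated 4 min at 37 °C, then thromboplastin added. Clotting time expressed as ratio versus control.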

[5] = biological target: CYP3A4 (Homo sapiens, UniProt P08684); assay: Inhibition of human CYP3A4 at 1 uM by spectrofluorimeter; type: ADME
Procedure, shortened: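 Microsomes from CYP3A4-expressing insect cells were incubated with 40 µM 7-benzyloxyquinoline and 1 µM test compound. Metabolite formed was quantified with a spectrofluorometer.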

[6] = biological target: Prothrombin (Homo sapiens, UniProt P00734); assay: Inhibition of human thrombin
Procedure, shortened: (§1)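 Chromogenic assays at 37 °C. Final enzyme levels: thrombin 0.080 U/mL, trypsin 0.040 µg/mL, plasmin 0.040 U/mL, kallikrein 0.020 U/mL, t-PA 4000 U/mL. Compound was preincubated with enzyme in buffer for 30 min, then substrate added and p-nitroanilide release monitored continuously for 5 min at 405 nm. Ki taken from Lineweaver–Burk plots across substrate concentrations.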

[7] = biological target: Plasma kallikrein (Homo sapiens, UniProt P03952); assay: Inhibition of human kallikrein; procedure, shortened: as §1
[8] = biological target: Trypsin (Homo sapiens, UniProt P07477+P07478+P35030); assay: Inhibition of human trypsin; type: protein assay; procedure, shortened: as §1
[9] = biological target: Plasminogen (Homo sapiens, UniProt P00747); assay: Inhibition of human plasmin; procedure, shortened: as §1
[10] = biological target: Tissue-type plasminogen activator (Homo sapiens, UniProt P00750); assay: Inhibition of human tPA; procedure, shortened: as §1
[11] = Drug concentration in cynomolgus monkey at 1 mg/kg, iv after 5 mins; type: ADME, organism-based, Macaca fascicularis; design: dose 1 mg/kg, route intravenous; details: in vivo, read-out: Activity
Procedure, shortened: (§2)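 Male cynomolgus monkeys (n = 3), fasted; dosed iv (1 mg/kg in DMA/PEG400) or po (1 mg/kg, 0.5% methylcellulose suspension). Femoral vein blood drawn up to 24 h; plasma deproteinized with acetonitrile, diluted with 0.01 M ammonium formate pH 3.0, and analysed by LC/MS/MS (ODS column, positive ion turbo ionspray). Values given as mean ± SD of three determinations.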

[12] = test system: Cynomolgus monkey; assay: AUC in cynomolgus monkey at 1 mg/kg, iv; type: ADME, organism-based, Macaca fascicularis, Plasma; design: dose 1 mg/kg, route intravenous; details: in vivo; procedure, shortened: as §2
[13] = Mean residence time in cynomolgus monkey at 1 mg/kg, iv; type: ADME, organism-based, Macaca fascicularis; design: dose 1 mg/kg, route intravenous; details: in vivo; procedure, shortened: as §2
[14] = Volume of distribution at steady state in cynomolgus monkey at 1 mg/kg, iv; type: ADME, organism-based, Macaca fascicularis; design: dose 1 mg/kg, route intravenous; details: in vivo, read-out: Vdss; procedure, shortened: as §2
[15] = Total clearance in cynomolgus monkey at 1 mg/kg, iv; type: ADME, organism-based, Macaca fascicularis; design: dose 1 mg/kg, route intravenous; details: in vivo; procedure, shortened: as §2
[16] = Cmax in cynomolgus monkey at 1 mg/kg, po; type: ADME, organism-based, Macaca fascicularis; design: dose 1 mg/kg, route oral; details: in vivo; procedure, shortened: as §2
[17] = Tmax in cynomolgus monkey at 1 mg/kg, po; type: ADME, organism-based, Macaca fascicularis; design: dose 1 mg/kg, route oral; details: in vivo; procedure, shortened: as §2
[18] = AUC in cynomolgus monkey at 1 mg/kg, po; type: ADME, organism-based, Macaca fascicularis; design: dose 1 mg/kg, route oral; details: plasma; procedure, shortened: as §2
[19] = Mean residence time in cynomolgus monkey at 1 mg/kg, po; type: ADME, organism-based, Macaca fascicularis; design: dose 1 mg/kg, route oral; details: in vivo; procedure, shortened: as §2
[20] = Oral bioavailability in cynomolgus monkey at 1 mg/kg; type: ADME, organism-based, Macaca fascicularis; details: in vivo; procedure, shortened: as §2
[21] = test system: Cynomolgus monkey; assay: Ex vivo anticoagulant potency in cynomolgus monkey blood assessed as prothrombin time prolongation at 3 mg/kg, po after 0.5 hr; type: functional, Macaca fascicularis
Procedure, shortened: (§3)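 Male cynomolgus monkeys (3.5-4 kg), fasted >12 h, n = 3, given 3 mg/kg orally. Femoral vein blood was drawn into 3.8% citrate (9:1) at intervals, spun at 1000g for 10 min to platelet-poor plasma, and PT measured with thromboplastin on a coagulometer. Results are % of basal value, mean ± SEM.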

[22] = test system: Cynomolgus monkey; assay: Ex vivo anticoagulant potency in cynomolgus monkey blood assessed as prothrombin time prolongation at 3 mg/kg, po after 1 hr; type: functional, Macaca fascicularis; procedure, shortened: as §3
[23] = test system: Cynomolgus monkey; assay: Ex vivo anticoagulant potency in cynomolgus monkey blood assessed as prothrombin time prolongation at 3 mg/kg, po after 2 hrs; type: functional, Macaca fascicularis; procedure, shortened: as §3
[24] = test system: Cynomolgus monkey; assay: Ex vivo anticoagulant potency in cynomolgus monkey blood assessed as prothrombin time prolongation at 3 mg/kg, po after 4 hrs; type: functional, Macaca fascicularis; procedure, shortened: as §3
[25] = test system: Cynomolgus monkey; assay: Ex vivo anticoagulant potency in cynomolgus monkey blood assessed as prothrombin time prolongation at 3 mg/kg, po after 8 hrs; type: functional, Macaca fascicularis; procedure, shortened: as §3
[26] = test system: Plasma; assay: Anticoagulant potency in cynomolgus monkey plasma assessed as concentration required to double prothrombin time; type: functional, Macaca fascicularis

Sequence of Coagulation factor X (P00742 41-179 limits assumed): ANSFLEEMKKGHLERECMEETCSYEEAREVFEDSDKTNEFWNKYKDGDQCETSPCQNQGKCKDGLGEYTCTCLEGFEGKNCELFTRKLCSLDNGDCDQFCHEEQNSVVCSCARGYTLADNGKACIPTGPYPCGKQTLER
Sequence of Coagulation factor X (P00742 235-488 limits assumed): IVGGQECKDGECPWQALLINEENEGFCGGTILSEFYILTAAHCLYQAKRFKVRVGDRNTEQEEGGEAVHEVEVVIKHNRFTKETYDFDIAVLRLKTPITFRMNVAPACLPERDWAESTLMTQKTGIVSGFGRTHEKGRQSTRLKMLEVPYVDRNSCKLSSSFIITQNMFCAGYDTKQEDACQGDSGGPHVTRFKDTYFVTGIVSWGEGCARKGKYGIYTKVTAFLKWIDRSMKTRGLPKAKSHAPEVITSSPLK
Sequence of CYP3A4 (P08684 whole entry): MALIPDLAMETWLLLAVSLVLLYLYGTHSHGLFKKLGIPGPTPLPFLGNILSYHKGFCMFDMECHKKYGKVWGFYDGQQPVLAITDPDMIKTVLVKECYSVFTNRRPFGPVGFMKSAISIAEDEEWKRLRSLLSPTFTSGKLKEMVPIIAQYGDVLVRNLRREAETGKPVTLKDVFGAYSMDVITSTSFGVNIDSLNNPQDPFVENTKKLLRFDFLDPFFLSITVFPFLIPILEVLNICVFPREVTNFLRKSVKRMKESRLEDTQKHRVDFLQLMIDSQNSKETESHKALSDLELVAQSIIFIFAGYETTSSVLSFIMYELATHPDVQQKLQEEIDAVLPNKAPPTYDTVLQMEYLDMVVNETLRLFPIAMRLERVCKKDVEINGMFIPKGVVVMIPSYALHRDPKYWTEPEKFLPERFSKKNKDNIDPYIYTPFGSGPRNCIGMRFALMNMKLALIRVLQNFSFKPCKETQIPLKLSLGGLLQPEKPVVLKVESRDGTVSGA
Sequence of Tissue-type plasminogen activator (P00750 whole entry): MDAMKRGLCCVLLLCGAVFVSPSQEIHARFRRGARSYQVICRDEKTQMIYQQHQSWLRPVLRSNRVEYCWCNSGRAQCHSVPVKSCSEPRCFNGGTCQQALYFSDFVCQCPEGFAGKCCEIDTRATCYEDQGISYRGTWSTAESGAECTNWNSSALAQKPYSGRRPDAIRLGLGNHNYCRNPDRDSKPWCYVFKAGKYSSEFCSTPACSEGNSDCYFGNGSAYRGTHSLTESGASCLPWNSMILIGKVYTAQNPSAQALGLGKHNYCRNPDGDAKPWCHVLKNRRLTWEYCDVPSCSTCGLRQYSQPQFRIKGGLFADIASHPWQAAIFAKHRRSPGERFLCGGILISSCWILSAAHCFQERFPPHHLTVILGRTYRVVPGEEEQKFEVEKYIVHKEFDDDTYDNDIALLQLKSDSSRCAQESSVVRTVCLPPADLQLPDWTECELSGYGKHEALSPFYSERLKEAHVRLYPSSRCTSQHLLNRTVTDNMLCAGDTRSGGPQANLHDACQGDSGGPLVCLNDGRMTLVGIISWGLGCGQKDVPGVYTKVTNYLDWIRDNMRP
Sequence of Plasminogen (P00747 97-580 limits assumed): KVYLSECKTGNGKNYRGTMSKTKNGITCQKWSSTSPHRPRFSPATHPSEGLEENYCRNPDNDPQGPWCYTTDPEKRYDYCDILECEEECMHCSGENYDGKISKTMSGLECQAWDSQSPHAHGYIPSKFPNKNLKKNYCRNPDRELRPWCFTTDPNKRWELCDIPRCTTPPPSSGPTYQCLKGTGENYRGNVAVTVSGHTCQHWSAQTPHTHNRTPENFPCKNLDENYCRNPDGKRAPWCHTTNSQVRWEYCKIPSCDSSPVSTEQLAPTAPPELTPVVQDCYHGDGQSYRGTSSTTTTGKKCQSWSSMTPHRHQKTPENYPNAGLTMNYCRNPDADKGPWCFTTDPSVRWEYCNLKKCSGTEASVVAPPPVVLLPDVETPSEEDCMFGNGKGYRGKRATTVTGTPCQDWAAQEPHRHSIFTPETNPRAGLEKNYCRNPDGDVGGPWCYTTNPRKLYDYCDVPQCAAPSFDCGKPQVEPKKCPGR
Sequence of Plasminogen (P00747 581-810 limits assumed): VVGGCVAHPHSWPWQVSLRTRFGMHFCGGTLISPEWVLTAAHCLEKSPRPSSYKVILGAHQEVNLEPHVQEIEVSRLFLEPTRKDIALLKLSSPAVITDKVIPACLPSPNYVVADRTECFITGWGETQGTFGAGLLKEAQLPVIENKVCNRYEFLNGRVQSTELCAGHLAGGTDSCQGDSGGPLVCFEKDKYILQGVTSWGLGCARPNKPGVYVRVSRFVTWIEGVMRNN
Sequence of Plasma kallikrein (P03952 20-390 limits assumed): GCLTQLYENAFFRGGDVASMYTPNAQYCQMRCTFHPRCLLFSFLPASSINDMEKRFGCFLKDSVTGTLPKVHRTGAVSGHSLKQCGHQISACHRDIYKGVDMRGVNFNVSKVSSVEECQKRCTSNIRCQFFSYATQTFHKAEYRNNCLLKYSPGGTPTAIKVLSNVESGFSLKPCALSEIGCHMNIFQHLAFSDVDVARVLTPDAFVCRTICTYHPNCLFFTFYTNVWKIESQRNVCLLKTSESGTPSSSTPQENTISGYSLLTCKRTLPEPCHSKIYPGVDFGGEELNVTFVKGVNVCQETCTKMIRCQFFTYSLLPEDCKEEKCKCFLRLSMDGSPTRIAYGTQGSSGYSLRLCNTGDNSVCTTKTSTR
Sequence of Plasma kallikrein (P03952 391-638 limits assumed): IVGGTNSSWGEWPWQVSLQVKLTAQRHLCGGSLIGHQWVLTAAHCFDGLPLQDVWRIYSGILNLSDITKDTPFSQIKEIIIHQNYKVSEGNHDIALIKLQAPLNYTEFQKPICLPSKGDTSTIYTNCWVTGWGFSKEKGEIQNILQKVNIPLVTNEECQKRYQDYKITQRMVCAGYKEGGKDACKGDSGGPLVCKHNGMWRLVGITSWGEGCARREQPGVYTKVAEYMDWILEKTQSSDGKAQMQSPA

SMILES: Cc1cc(N2CCC(N(C)C(=O)CCS(=O)(=O)c3ccc4cc(Cl)ccc4c3)CC2)ccn1
- IC50 [1]: 0.061 µM
- Ki [1]: 0.015 µM
- Activity [2]: 1.6 µM
- Activity [3]: 4.8 µM
- Ratio [4]: 1.6
- inhibition at 1 µM [5]: 40%
- Ki [6]: 7.5 µM
- Ki [7]: 3 µM
- Ki [8]: > 200 µM
- Ki [9]: > 200 µM
- Ki [10]: 67 µM
- concentration at 5 min [11]: 565 ng/mL
- AUC [12]: 1580 ng·h/mL
- MRT [13]: 4.54 h
- Vd [14]: 3.29 L/kg
- clearance [15]: 12.2 mL/min/kg
- Cmax [16]: 134 ng/mL
- Tmax [17]: 2 h
- AUC [18]: 1030 ng·h/mL
- MRT [19]: 6.6 h
- bioavailability [20]: 66.7%
- Activity [21]: 142%
- Activity [22]: 133.6%
- Activity [23]: 146.9%
- Activity [24]: 144.6%
- Activity [25]: 117.7%
- Activity [26]: 1.1 µM

SMILES: O=C(NCCCS(=O)(=O)c1ccc2cc(Cl)ccc2c1)C1CCN(c2ccncc2)CC1
- IC50 [1]: 0.47 µM

SMILES: Cc1cc(N2CCC(N(C)C(=O)CCS(=O)(=O)c3cc4cc(Cl)ccc4s3)CC2)ccn1
- IC50 [1]: > 5 µM

SMILES: Cc1ccc2cc(S(=O)(=O)CCC(=O)N(C)C3CCN(c4ccnc(C)c4)CC3)ccc2c1
- IC50 [1]: 0.72 µM

SMILES: O=C(C1CCN(c2ccncc2)CC1)N1CCN(S(=O)(=O)c2ccc3cc(Cl)ccc3c2)CC1
- IC50 [1]: 0.033 µM

SMILES: CN(C(=O)CCCS(=O)(=O)c1ccc2cc(Cl)ccc2c1)C1CCN(c2ccncc2)CC1
- IC50 [1]: 0.14 µM

SMILES: CCN(CCCS(=O)(=O)c1ccc2cc(Cl)ccc2c1)C(=O)C1CCN(c2ccncc2)CC1
- IC50 [1]: 0.12 µM
- Activity [2]: 3.2 µM

SMILES: CCOC(=O)CN(C(=O)CCS(=O)(=O)c1ccc2cc(Cl)ccc2c1)C1CCN(c2ccncc2)CC1
- IC50 [1]: 0.06 µM
- Activity [2]: 1.1 µM
- Activity [3]: 10 µM
- Ratio [4]: 1.1

SMILES: O=C(CCS(=O)(=O)c1ccc2cc(Cl)ccc2c1)N1CCN(c2ccncc2)CC1
- IC50 [1]: 0.16 µM

SMILES: CN(C(=O)CS(=O)(=O)c1ccc2cc(Cl)ccc2c1)C1CCN(c2ccncc2)CC1
- IC50 [1]: 0.72 µM

SMILES: CN(C(=O)CCS(=O)(=O)c1ccc2cc(Cl)ccc2c1)C1CCN(c2ccnc(CO)c2)CC1
- IC50 [1]: 0.11 µM
- Activity [2]: 1.5 µM
- Activity [3]: 6.4 µM
- Ratio [4]: 1.1
- inhibition at 1 µM [5]: 21%

SMILES: CN(C(=O)CCS(=O)(=O)c1ccc2cc(Cl)ccc2c1)C1CCN(c2ccncc2)CC1
- IC50 [1]: 0.05 µM
- Activity [2]: 1 µM
- Activity [3]: 8 µM
- Ratio [4]: 1.6
- inhibition at 1 µM [5]: 81%

SMILES: CCOC(=O)CN(CCCS(=O)(=O)c1ccc2cc(Cl)ccc2c1)C(=O)C1CCN(c2ccncc2)CC1
- IC50 [1]: 0.064 µM
- Activity [2]: 1.9 µM
- Activity [3]: 11 µM
- Ratio [4]: 1

SMILES: CC(C)N(CCCS(=O)(=O)c1ccc2cc(Cl)ccc2c1)C(=O)C1CCN(c2ccncc2)CC1
- IC50 [1]: 0.25 µM
- Activity [2]: 8.4 µM

SMILES: Cc1cc(N2CCC(N(C)C(=O)CCS(=O)(=O)c3ccc4ccc(Cl)cc4c3)CC2)ccn1
- IC50 [1]: > 5 µM

SMILES: Cc1cc(N2CCC(N(C)C(=O)CCS(=O)(=O)c3cc4ccc(Cl)cc4s3)CC2)ccn1
- IC50 [1]: > 5 µM

SMILES: Cc1cc(N2CCC(N(C)C(=O)CCS(=O)(=O)c3ccc4cc(Cl)ccc4c3)CC2)cc(C)n1
- Activity [2]: 1.6 µM
- Activity [3]: 4.1 µM
- Ratio [4]: 1.3
- inhibition at 1 µM [5]: 40%

SMILES: CN(CCCS(=O)(=O)c1ccc2cc(Cl)ccc2c1)C(=O)C1CCN(c2ccncc2)CC1
- Activity [2]: 1.7 µM
- Activity [3]: 17 µM
- Ratio [4]: 1.3

SMILES: CCOC(=O)CCN(C(=O)CCS(=O)(=O)c1ccc2cc(Cl)ccc2c1)C1CCN(c2ccncc2)CC1
- Activity [2]: 0.85 µM
- Activity [3]: 14 µM
- Ratio [4]: 1

SMILES: NC(=O)CN(CCCS(=O)(=O)c1ccc2cc(Cl)ccc2c1)C(=O)C1CCN(c2ccncc2)CC1
- IC50 [1]: 0.12 µM
- Activity [2]: 2.1 µM

SMILES: Cc1cc(N2CCC(N(C)C(=O)CCS(=O)(=O)c3ccc4c(Cl)cccc4c3)CC2)ccn1
- IC50 [1]: > 5 µM

SMILES: CN(C(=O)CCS(=O)(=O)c1ccc2cc(Cl)ccc2c1)C1CCN(c2ccnc(N)c2)CC1
- IC50 [1]: 0.079 µM
- Activity [2]: 3.6 µM
- inhibition at 1 µM [5]: 49%

SMILES: CN(CCS(=O)(=O)c1ccc2cc(Cl)ccc2c1)C(=O)C1CCN(c2ccncc2)CC1
- IC50 [1]: 0.84 µM

SMILES: O=C(O)CN(CCCS(=O)(=O)c1ccc2cc(Cl)ccc2c1)C(=O)C1CCN(c2ccncc2)CC1
- IC50 [1]: 0.054 µM
- Activity [2]: 1.8 µM
- Activity [3]: 14 µM
- Ratio [4]: 1

SMILES: NCCN(C(=O)CCS(=O)(=O)c1ccc2cc(Cl)ccc2c1)C1CCN(c2ccncc2)CC1
- IC50 [1]: 0.095 µM
- Activity [2]: 0.63 µM
- Activity [3]: 8.6 µM
- Ratio [4]: 1

SMILES: CC(=N)N1CC[C@H](Oc2ccc([C@H](Cc3ccc4ccc(C(=N)N)cc4c3)C(=O)O)cc2)C1 [DX-9065A]
- Activity [2]: 0.69 µM
- Activity [3]: 6.8 µM
